Assay results as given in ChEMBL document CHEMBL1147780, “Peptide inhibitors of Dengue virus NS3 protease. Part 1: Warhead” (Bioorg Med Chem Lett, 2006).
Where a SMILES comes first, the peptide text is derived from it. [ ]: non-standard residue; d: D form. The star is where a group is joined. Nle = CCCC[C@H](N)C(=O)O; Bz = O=C(c1ccccc1)*; CF3 = FC(F)(F)*

target: Genome polyprotein (dengue virus type 2, UniProt P29990); assay: Inhibitory activity against CF40.NS3pro from Dengue virus type 2
How it was run: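 Enzyme: truncated dengue 2 NS3 protease fused through a flexible linker to a […] NS2B region. Inhibitors tested in 96-well format in 50 mM Tris, pH 8.5, with 1 mM CHAPS. Values reported as Ki.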

Chain of Genome polyprotein (P29990 1346-1475 limits assumed): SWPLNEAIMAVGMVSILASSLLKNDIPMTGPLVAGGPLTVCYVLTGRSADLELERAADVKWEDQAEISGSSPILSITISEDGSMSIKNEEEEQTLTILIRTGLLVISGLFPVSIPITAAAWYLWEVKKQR
Chain of Genome polyprotein (P29990 1476-2093 limits assumed): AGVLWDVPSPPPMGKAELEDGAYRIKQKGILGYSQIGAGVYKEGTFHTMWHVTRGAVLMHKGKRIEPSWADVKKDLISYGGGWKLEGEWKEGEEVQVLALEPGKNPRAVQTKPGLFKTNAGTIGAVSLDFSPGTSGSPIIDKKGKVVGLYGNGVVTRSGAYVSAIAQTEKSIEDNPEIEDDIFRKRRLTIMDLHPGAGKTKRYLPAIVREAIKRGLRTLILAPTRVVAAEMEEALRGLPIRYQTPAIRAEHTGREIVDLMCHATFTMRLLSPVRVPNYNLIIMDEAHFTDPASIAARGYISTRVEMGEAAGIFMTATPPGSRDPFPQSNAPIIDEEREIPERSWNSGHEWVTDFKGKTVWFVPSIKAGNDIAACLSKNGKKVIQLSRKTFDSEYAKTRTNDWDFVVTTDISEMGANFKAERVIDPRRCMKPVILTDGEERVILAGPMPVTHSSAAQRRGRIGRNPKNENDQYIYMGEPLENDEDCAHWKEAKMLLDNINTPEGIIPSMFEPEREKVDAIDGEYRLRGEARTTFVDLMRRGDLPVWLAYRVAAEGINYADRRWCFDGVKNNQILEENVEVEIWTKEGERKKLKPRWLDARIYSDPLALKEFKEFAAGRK

Compound | Ki [µM]
CCCC[C@H](NC(=O)c1ccccc1)C(=O)N[C@@H](CCCCN)C(=O)N[C@@H](CCCN=C(N)N)C(=O)N[C@@H](CCCN=C(N)N)B(O)O | 0.043
CCCC[C@H](NC(=O)c1ccccc1)C(=O)N[C@@H](CCCCN)C(=O)N[C@@H](CCCNC(=N)N)C(=O)N[C@@H](CCCNC(=N)N)C(=O)c1nc2ccccc2o1 | 82.9
CCCC[C@H](NC(=O)c1ccccc1)C(=O)N[C@@H](CCCCN)C(=O)N[C@@H](CCCNC(=N)N)C(=O)N[C@@H](CCCNC(=N)N)C(=O)c1nccs1 | 42.8
CCCC[C@H](NC(=O)c1ccccc1)C(=O)N[C@@H](CCCCN)C(=O)N[C@@H](CCCN=C(N)N)C(=O)N[C@@H](CCCN=C(N)N)C(=O)NS(=O)(=O)C(F)(F)F | > 500
CCCC[C@H](NC(=O)c1ccccc1)C(=O)N[C@@H](CCCCN)C(=O)N[C@@H](CCCN=C(N)N)C(=O)N[C@@H](CCCN=C(N)N)C(O)C(=O)NCc1ccccc1 (stereo partly specified) | 178
CCCC[C@H](NC(=O)c1ccccc1)C(=O)N[C@@H](CCCCN)C(=O)N[C@@H](CCCN=C(N)N)C(=O)N[C@@H](CCCN=C(N)N)C(=O)C(F)(F)F (Bz-[Nle]KRR-CF3) | 0.85
CCCC[C@H](NC(=O)c1ccccc1)C(=O)N[C@@H](CCCCN)C(=O)N[C@@H](CCCN=C(N)N)C(=O)N[C@@H](CCCN=C(N)N)C(N)=O (Bz-[Nle]KRR-NH2) | 128
CCCC[C@H](NC(=O)c1ccccc1)C(=O)N[C@@H](CCCCN)C(=O)N[C@@H](CCCN=C(N)N)C(=O)N[C@@H](CCCN=C(N)N)C(=O)O (Bz-[Nle]KRR-OH) | > 500
CCCC[C@H](NC(=O)c1ccccc1)C(=O)N[C@@H](CCCCN)C(=O)N[C@H](C(=O)N[C@@H](CCCN=C(N)N)C(N)=O)[C@@H](C)O (Bz-[Nle]KTR-NH2) | > 500
CCCC[C@H](NC(=O)c1ccccc1)C(=O)N[C@@H](CCCCN)C(=O)N[C@H](C(=O)N[C@@H](CCCN=C(N)N)C(=O)O)[C@@H](C)O (Bz-[Nle]KTR-OH) | > 500
CCCC[C@H](NC(=O)c1ccccc1)C(=O)N[C@@H](CCCCN)C(=O)N[C@H](C(=O)N[C@H](C=O)CCCN=C(N)N)[C@@H](C)O (Bz-[Nle]KTR-aldehyde) | > 500
